# What was measured:
# Assay type in all cases: functional
# [1] = Growth inhibition of human BT549 cells assessed as cell growth at 10^-4 M incubated for 48 hrs by sulforhodamine B assay; conditions: BT-549, 48 h, read-out: Activity
# Summary of the method: (§1)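 Five-dose assay: five concentrations from 10-fold or ½-log serial dilutions. Cells are plated at 5,000–40,000 per well according to doubling time, grown 24 h, then exposed 48 h at 37 °C, 5% CO₂. Fixed with cold 50% TCA (final addition) for 60 min at 4 °C and stained with 0.4% SRB in 1% acetic acid. Bound dye is solubilized in 10 mM Tris base and read at 515 nm. GI₅₀ is where [(Ti−Tz)/(C−Tz)]×100 = 50, with a time-zero plate as Tz.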
# [2] = Growth inhibition of human RPMI8226 cells incubated for 48 hrs by sulforhodamine B assay; conditions: RPMI-8226, 48 h
# Summary of the method: (§2)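 Cells were plated at 5,000–40,000 per well according to doubling time and preincubated 24 h at 37 °C in 5% CO2; time-zero plates were then TCA-fixed. Five concentrations (10-fold or ½-log dilutions, DMSO stock) were incubated 48 h. Cells were TCA-fixed, stained with 0.4% SRB and read at 515 nm. GI50 was taken where [(Ti−Tz)/(C−Tz)]×100 = 50.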
# [3] = Growth inhibition of human SF295 cells incubated for 48 hrs by sulforhodamine B assay; conditions: SF-295, 48 h; summary of the method: as §2
# [4] = tested on: M14; experiment: Growth inhibition of human M14 cells incubated for 48 hrs by sulforhodamine B assay; conditions: M14, 48 h; summary of the method: as §2
# [5] = tested on: SK-MEL-5; experiment: Growth inhibition of human SK-MEL-5 cells incubated for 48 hrs by sulforhodamine B assay; conditions: SK-MEL-5, 48 h; summary of the method: as §2
# [6] = Growth inhibition of human PC3 cells incubated for 48 hrs by sulforhodamine B assay; conditions: PC-3, 48 h; summary of the method: as §2
# [7] = tested on: 786-0; experiment: Growth inhibition of human 786-0 cells assessed as cell growth at 10^-5 M incubated for 48 hrs by sulforhodamine B assay; conditions: 786-0, 48 h, read-out: Activity; summary of the method: as §1
# [8] = Growth inhibition of human MOLT4 cells assessed as cell growth at 10^-7 M incubated for 48 hrs by sulforhodamine B assay; conditions: MOLT-4, 48 h, read-out: Activity
# Summary of the method: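 Cells plated at 5,000–40,000/well according to doubling time and preincubated 24 h at 37 °C, 5% CO₂, with time-zero plates TCA-fixed. Drugs were kept as DMSO concentrates at 400× the top concentration and diluted in medium with 50 µg/ml gentamicin. Five 10-fold or ½-log dilutions were run for 48 h, followed by SRB staining and A515. Percent growth = (Ti−Tz)/(C−Tz)×100, or (Ti−Tz)/Tz×100 when Ti<Tz.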
# [9] = tested on: NCI-H226; experiment: Growth inhibition of human NCI-H226 cells assessed as cell growth at 10^-7 M incubated for 48 hrs by sulforhodamine B assay; conditions: NCI-H226, 48 h, read-out: Activity
# [10] = tested on: NCI-H460; experiment: Growth inhibition of human NCI-H460 cells assessed as cell growth at 10^-7 M incubated for 48 hrs by sulforhodamine B assay; conditions: NCI-H460, 48 h, read-out: Activity
# [11] = tested on: NCI-H226; experiment: Growth inhibition of human NCI-H226 cells assessed as cell growth at 10^-4 M incubated for 48 hrs by sulforhodamine B assay; conditions: NCI-H226, 48 h, read-out: Activity
# [12] = Growth inhibition of human COLO205 cells assessed as cell growth at 10^-4 M incubated for 48 hrs by sulforhodamine B assay; conditions: COLO 205, 48 h, read-out: Activity
# Summary of the method: (§3)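 Cells seeded at 5,000–40,000/well according to doubling time and preincubated 24 h at 37 °C, 5% CO2. Time-zero plates were TCA-fixed. DMSO concentrate was diluted in medium with 50 µg/ml gentamicin to give five concentrations (10-fold or ½ log steps), then exposed 48 h. Cells were TCA-fixed, stained with 0.4% SRB and read at 515 nm. Percent growth was taken against time-zero and control; GI50, TGI and LC50 derived.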
# [13] = Growth inhibition of human SF539 cells assessed as cell growth at 10^-4 M incubated for 48 hrs by sulforhodamine B assay; conditions: SF-539, 48 h, read-out: Activity
# [14] = tested on: SK-MEL-5; experiment: Growth inhibition of human SK-MEL-5 cells assessed as cell growth at 10^-7 M incubated for 48 hrs by sulforhodamine B assay; conditions: SK-MEL-5, 48 h, read-out: Activity
# [15] = tested on: NCI/ADR-RES; experiment: Growth inhibition of human NCI/ADR-RES cells assessed as cell growth at 10^-7 M incubated for 48 hrs by sulforhodamine B assay; conditions: read-out: Activity
# [16] = tested on: SK-MEL-28; experiment: Growth inhibition of human SK-MEL-28 cells assessed as cell growth at 10 uM incubated for 48 hrs by sulforhodamine B assay; conditions: SK-MEL-28, 48 h, read-out: Activity
# [17] = Growth inhibition of human OVCAR4 cells assessed as cell growth at 10 uM incubated for 48 hrs by sulforhodamine B assay; conditions: OVCAR-4, 48 h, read-out: Activity
# [18] = tested on: MDA-MB-231; experiment: Growth inhibition of human MDA-MB-231 cells assessed as cell growth at 10^-7 M incubated for 48 hrs by sulforhodamine B assay; conditions: MDA-MB-231, 48 h, read-out: Activity
# [19] = Growth inhibition of human HCT15 cells assessed as cell growth at 10^-6 M incubated for 48 hrs by sulforhodamine B assay; conditions: HCT-15, 48 h, read-out: Activity; summary of the method: as §3
# [20] = tested on: SK-MEL-2; experiment: Growth inhibition of human SK-MEL-2 cells assessed as cell growth at 10^-6 M incubated for 48 hrs by sulforhodamine B assay; conditions: SK-MEL-2, 48 h, read-out: Activity
# [21] = Growth inhibition of human HCT15 cells assessed as cell growth at 10^-5 M incubated for 48 hrs by sulforhodamine B assay; conditions: HCT-15, 48 h, read-out: Activity; summary of the method: as §3
# [22] = Growth inhibition of human SNB19 cells assessed as cell growth at 10^-5 M incubated for 48 hrs by sulforhodamine B assay; conditions: SNB-19, 48 h, read-out: Activity
# [23] = tested on: NCI-H322M; experiment: Growth inhibition of human NCI-H322M cells assessed as cell growth at 10 uM incubated for 48 hrs by sulforhodamine B assay; conditions: read-out: Activity
# [24] = read-out: LC50 (the source's name)
# [25] = read-out: pLC50 (the source's name) (converted)
smiles,measurement,setting,value
Fc1ccc(-c2nc(Nc3ccc(-c4nc5ccccc5[nH]4)cc3)nc(N3CCOCC3)n2)cc1,growth at 100 µM,[1],-28%
same,GI50,[2]; read-out: GI50,1.93 µM
same,CC50,[2]; [24],> 100 µM
same,TGI,[2]; read-out: TGI,6.54 µM
same,GI50,[2]; read-out: pGI50 (converted),1.95 µM
same,CC50,[2]; [25],> 100 µM
same,TGI,[2]; read-out: pTGI (converted),6.61 µM
same,GI50,[3]; read-out: GI50,1.59 µM
same,CC50,[3]; [24],> 100 µM
same,TGI,[3]; read-out: TGI,4.7 µM
same,GI50,[3]; read-out: pGI50 (converted),1.58 µM
same,CC50,[3]; [25],> 100 µM
same,TGI,[3]; read-out: pTGI (converted),4.68 µM
same,GI50,[4]; read-out: GI50,1.94 µM
same,CC50,[4]; [24],8.37 µM
same,TGI,[4]; read-out: TGI,4.03 µM
same,GI50,[4]; read-out: pGI50 (converted),1.95 µM
same,CC50,[4]; [25],8.32 µM
same,TGI,[4]; read-out: pTGI (converted),4.07 µM
same,GI50,[5]; read-out: GI50,1.79 µM
same,CC50,[5]; [24],6.28 µM
same,TGI,[5]; read-out: TGI,3.36 µM
same,GI50,[5]; read-out: pGI50 (converted),1.78 µM
same,CC50,[5]; [25],6.31 µM
same,TGI,[5]; read-out: pTGI (converted),3.39 µM
same,GI50,[6]; read-out: GI50,2.39 µM
same,CC50,[6]; [24],> 100 µM
same,TGI,[6]; read-out: TGI,6.66 µM
same,GI50,[6]; read-out: pGI50 (converted),2.4 µM
same,CC50,[6]; [25],> 100 µM
same,TGI,[6]; read-out: pTGI (converted),6.61 µM
same,growth at 10 µM,[7],-70%
same,growth at 0.1 µM,[8],96%
same,growth at 0.1 µM,[9],111%
same,growth at 0.1 µM,[10],103%
same,growth at 100 µM,[11],-50%
same,growth at 100 µM,[12],-57%
same,growth at 100 µM,[13],-84%
same,growth at 0.1 µM,[14],101%
same,growth at 0.1 µM,[15],95%
same,growth at 10 µM,[16],-34%
same,growth at 10 µM,[17],59.8%
same,growth at 0.1 µM,[18],86%
same,growth at 1 µM,[19],74%
same,growth at 1 µM,[20],99%
same,growth at 10 µM,[21],-35%
same,growth at 10 µM,[22],15%
same,growth at 10 µM,[23],27%
c1ccc2[nH]c(-c3ccc(Nc4nc(N5CCCCC5)nc(N5CCOCC5)n4)cc3)nc2c1,growth at 100 µM,[1],-50%
same,GI50,[2]; read-out: GI50,2.23 µM
same,CC50,[2]; [24],> 100 µM
same,TGI,[2]; read-out: TGI,6.58 µM
same,GI50,[2]; read-out: pGI50 (converted),2.24 µM
same,CC50,[2]; [25],> 100 µM
same,TGI,[2]; read-out: pTGI (converted),6.61 µM
same,GI50,[3]; read-out: GI50,1.85 µM
same,CC50,[3]; [24],34.6 µM
same,TGI,[3]; read-out: TGI,4.6 µM
same,GI50,[3]; read-out: pGI50 (converted),1.86 µM
same,CC50,[3]; [25],34.7 µM
same,TGI,[3]; read-out: pTGI (converted),4.57 µM
same,GI50,[4]; read-out: GI50,2.05 µM
same,CC50,[4]; [24],15.6 µM
same,TGI,[4]; read-out: TGI,4.72 µM
same,GI50,[4]; read-out: pGI50 (converted),2.04 µM
same,CC50,[4]; [25],15.5 µM
same,TGI,[4]; read-out: pTGI (converted),4.68 µM
same,GI50,[5]; read-out: GI50,1.78 µM
same,CC50,[5]; [24],6.11 µM
same,TGI,[5]; read-out: TGI,3.3 µM
same,GI50,[5]; read-out: pGI50 (converted),1.78 µM
same,CC50,[5]; [25],6.17 µM
same,TGI,[5]; read-out: pTGI (converted),3.31 µM
same,GI50,[6]; read-out: GI50,3.05 µM
same,CC50,[6]; [24],> 100 µM
same,TGI,[6]; read-out: TGI,9.13 µM
same,GI50,[6]; read-out: pGI50 (converted),3.02 µM
same,CC50,[6]; [25],> 100 µM
same,TGI,[6]; read-out: pTGI (converted),9.12 µM
same,growth at 10 µM,[7],-78%
same,growth at 0.1 µM,[8],100%
same,growth at 0.1 µM,[9],84%
same,growth at 0.1 µM,[10],98%
same,growth at 100 µM,[11],-36%
same,growth at 100 µM,[12],-69%
same,growth at 100 µM,[13],-76%
same,growth at 0.1 µM,[14],93%
same,growth at 0.1 µM,[15],98%
same,growth at 10 µM,[16],-30.2%
same,growth at 10 µM,[17],61.2%
same,growth at 0.1 µM,[18],98%
same,growth at 1 µM,[19],87%
same,growth at 1 µM,[20],101%
same,growth at 10 µM,[21],-49%
same,growth at 10 µM,[22],13%
same,growth at 10 µM,[23],35%
